We go through 3 compounds from ChEMBL document CHEMBL1811873, “Peroxisome proliferator-activated receptor agonists with phenethylphenylphthalimide skeleton derived from thalidomide-related liver X receptor antagonists: relationship between absolute configuration and subtype selectivity” (Bioorg Med Chem, 2011).

Activity calls are given as the source filed them. No cut-off for these calls is given here.

In experiment [1] the target is T1, Oxysterols receptor LXR-alpha (Homo sapiens) (UniProt Q13133).
T1 sequence (whole entry): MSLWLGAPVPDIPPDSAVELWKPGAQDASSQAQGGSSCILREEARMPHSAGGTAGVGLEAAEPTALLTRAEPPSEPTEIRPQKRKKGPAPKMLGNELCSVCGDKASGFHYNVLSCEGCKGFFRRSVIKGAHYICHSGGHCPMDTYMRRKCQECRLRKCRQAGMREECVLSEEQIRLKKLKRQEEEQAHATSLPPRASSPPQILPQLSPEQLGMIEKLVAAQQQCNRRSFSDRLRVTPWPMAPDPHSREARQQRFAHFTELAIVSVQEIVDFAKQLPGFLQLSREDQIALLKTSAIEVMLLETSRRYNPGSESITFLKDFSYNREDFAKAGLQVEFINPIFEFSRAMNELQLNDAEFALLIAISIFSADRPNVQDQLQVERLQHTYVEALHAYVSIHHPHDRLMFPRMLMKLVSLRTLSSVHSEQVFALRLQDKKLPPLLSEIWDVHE
Nature of the experiment: Agonist activity at LXR. The class given is functional.

For experiment [2], the target named is T2, Peroxisome proliferator-activated receptor delta (Homo sapiens) (UniProt Q03181).
T2 sequence (whole entry): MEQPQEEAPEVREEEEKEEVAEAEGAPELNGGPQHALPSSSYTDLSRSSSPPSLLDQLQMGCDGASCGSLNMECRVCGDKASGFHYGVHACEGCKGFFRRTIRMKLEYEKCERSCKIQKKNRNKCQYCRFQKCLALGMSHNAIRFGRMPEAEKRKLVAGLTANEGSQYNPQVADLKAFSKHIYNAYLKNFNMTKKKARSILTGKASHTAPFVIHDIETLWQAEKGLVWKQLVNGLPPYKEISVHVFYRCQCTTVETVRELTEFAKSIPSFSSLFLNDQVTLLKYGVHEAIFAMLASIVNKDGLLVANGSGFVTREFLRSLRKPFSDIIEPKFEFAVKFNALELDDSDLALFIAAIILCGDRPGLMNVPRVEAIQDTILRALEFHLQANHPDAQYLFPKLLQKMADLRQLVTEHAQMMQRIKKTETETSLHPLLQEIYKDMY
Briefly: Agonist activity at human PPARdelta expressed in HEK293 after 8 hrs by luciferase reporter gene assay relative to GW501516. The class given is functional, cell-based. The procedure, abridged:
(§1)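 GAL4N-hPPAR LBD chimera with TK-MH100x4-LUC reporter in calcium-phosphate-transfected HEK293 (DMEM, 5% FBS), compounds added 8 h post-transfection. Luciferase was normalized to β-galactosidase. Percent efficacy (Emax) was taken at the maximal stimulatory response relative to 10 µM fenofibric acid (PPARα), 100 nM GW501516 (PPARδ) or 10 µM ciglitazone (PPARγ). Triplicate, at least twice.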
A general note: A reporter such as luciferase makes a cellular process visible.

Experiment [3] addresses T3, Peroxisome proliferator-activated receptor alpha (Homo sapiens) (UniProt Q07869).
T3 sequence (whole entry): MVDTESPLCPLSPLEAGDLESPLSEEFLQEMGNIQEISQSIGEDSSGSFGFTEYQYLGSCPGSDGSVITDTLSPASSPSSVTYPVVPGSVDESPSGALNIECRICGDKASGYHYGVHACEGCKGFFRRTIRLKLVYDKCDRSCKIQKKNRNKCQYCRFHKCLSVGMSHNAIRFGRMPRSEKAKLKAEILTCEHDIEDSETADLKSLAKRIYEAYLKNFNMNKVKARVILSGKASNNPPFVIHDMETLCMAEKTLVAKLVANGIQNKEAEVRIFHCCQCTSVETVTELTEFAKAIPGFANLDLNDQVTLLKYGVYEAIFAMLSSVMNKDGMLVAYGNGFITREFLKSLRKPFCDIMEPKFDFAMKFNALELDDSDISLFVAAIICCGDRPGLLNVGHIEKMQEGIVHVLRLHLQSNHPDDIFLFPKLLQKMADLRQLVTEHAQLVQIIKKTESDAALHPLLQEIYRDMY
Nature of the experiment: Agonist activity at human PPARalpha expressed in HEK293 after 8 hrs by luciferase reporter gene assay relative to fenofibric acid. The experiment is classed as functional, cell-based. In outline: as §1

Experiment [4] addresses T4, Peroxisome proliferator-activated receptor gamma (Homo sapiens) (UniProt P37231).
T4 sequence (whole entry): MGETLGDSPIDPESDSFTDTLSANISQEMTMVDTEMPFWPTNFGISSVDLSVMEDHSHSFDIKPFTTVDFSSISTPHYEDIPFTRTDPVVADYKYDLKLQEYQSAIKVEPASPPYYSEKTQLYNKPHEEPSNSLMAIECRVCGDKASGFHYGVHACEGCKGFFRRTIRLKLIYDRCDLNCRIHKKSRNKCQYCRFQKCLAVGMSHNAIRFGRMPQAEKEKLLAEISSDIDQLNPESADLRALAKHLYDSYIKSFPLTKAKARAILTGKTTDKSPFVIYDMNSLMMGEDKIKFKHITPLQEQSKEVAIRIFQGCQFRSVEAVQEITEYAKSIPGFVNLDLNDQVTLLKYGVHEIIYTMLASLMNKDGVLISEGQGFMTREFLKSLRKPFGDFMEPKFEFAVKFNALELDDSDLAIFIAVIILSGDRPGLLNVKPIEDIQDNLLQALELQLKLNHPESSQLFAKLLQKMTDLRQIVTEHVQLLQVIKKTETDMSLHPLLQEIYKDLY
Nature of the experiment: Agonist activity at PPARgamma expressed in HEK293 after 8 hrs by luciferase reporter gene assay relative to ciglitazone. The class given is functional, cell-based. The procedure, abridged:
as §1

The target in experiment [5] is T5, Peroxisome proliferator-activated receptor gamma (Homo sapiens, UniProt P37231).
T5 sequence (P37231 whole entry): T4 sequence (whole entry)
Briefly: Agonist activity at PPARgamma expressed in HEK293 after 8 hrs by luciferase reporter gene assay. The experiment is classed as functional, cell-based. In outline:
(§2)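 HEK293 cells grown in DMEM with 5% FBS at 37 °C in 5% CO2 were calcium-phosphate co-transfected with CMX-GAL4N-hPPAR LBD (subtype-specific), TK-MH100x4-LUC reporter and CMX β-galactosidase for normalization. Compounds were added 8 h post-transfection. Luciferase was read by luminometer and β-galactosidase by plate reader. Values are normalized averages; triplicate, repeated at least twice.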

For experiment [6], the target named is T1, Oxysterols receptor LXR-alpha (Homo sapiens). Nature of the experiment: Antagonist activity at LXR. The class given is functional.
Experiment [7] addresses T6, Bile acid receptor (Homo sapiens) (UniProt Q96RI1).
T6 sequence (whole entry): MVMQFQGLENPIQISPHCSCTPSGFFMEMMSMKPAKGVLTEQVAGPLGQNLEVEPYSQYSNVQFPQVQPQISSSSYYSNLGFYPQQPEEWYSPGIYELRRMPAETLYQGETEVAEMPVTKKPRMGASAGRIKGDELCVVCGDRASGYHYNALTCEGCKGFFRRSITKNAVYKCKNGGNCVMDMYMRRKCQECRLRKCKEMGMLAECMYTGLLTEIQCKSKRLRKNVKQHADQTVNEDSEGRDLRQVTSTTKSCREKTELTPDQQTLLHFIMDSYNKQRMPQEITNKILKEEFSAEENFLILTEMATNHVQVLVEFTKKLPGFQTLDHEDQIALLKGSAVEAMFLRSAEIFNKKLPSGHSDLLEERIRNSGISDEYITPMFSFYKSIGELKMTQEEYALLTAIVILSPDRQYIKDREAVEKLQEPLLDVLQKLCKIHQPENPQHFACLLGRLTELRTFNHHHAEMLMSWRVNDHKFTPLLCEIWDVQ
Nature of the experiment: Agonist activity at FXR transfected in HEK293 cells by luciferase reporter gene assay. The class given is functional, cell-based.

Experiment [8] deals with T6, Bile acid receptor (Homo sapiens). Nature of the experiment: Antagonist activity at FXR transfected in HEK293 cells by luciferase reporter gene assay. The class given is functional, cell-based.
The target of experiment [9] is T7, Peroxisome proliferator-activated receptor alpha (Homo sapiens, UniProt Q07869).
T7 sequence (Q07869 whole entry): T3 sequence (whole entry)
Nature of the experiment: Agonist activity at human PPARalpha expressed in HEK293 after 8 hrs by luciferase reporter gene assay. The class given is functional, cell-based. In outline:
as §2

Experiment [10] deals with T8, Peroxisome proliferator-activated receptor delta (Homo sapiens, UniProt Q03181).
T8 sequence (Q03181 whole entry): T2 sequence (whole entry)
Nature of the experiment: Agonist activity at PPARdelta expressed in HEK293 after 8 hrs by luciferase reporter gene assay. The class given is functional, cell-based. In outline: as §2

On to `O=C(O)CCCOc1ccc(CCc2ccc(N3C(=O)c4ccccc4C3=O)cc2)cc1`, for which the outcome in experiment [1], in [6], in experiment [7] and in experiment [8] was inactive. The Emax in [2] was 1%; in experiment [3], 0%; in experiment [4], 31%. In addition, the EC50 in experiment [5] was 12 µM.

With `O=C(O)CCc1ccc(CCc2ccc(N3C(=O)c4ccccc4C3=O)cc2)cc1`, the outcome in experiment [1], in experiment [6], in experiment [7] and in experiment [8] was inactive. Further, the EC50 in experiment [9] was 11 µM; in [10], 13 µM. Also, the Emax in [2] was 27%; in [3], 53%; in [4] it was 7%.

On to `O=C(O)COc1ccc(CCc2ccc(N3C(=O)c4ccccc4C3=O)cc2)cc1`, for which the result in experiment [1], in experiment [6], in experiment [7] and in experiment [8] was inactive. The EC50 in experiment [9] was determined as 29 µM; in [10], 62 µM. Moreover, the Emax was 10% in experiment [2], 29% in experiment [3] and 6% in [4].

By EC50 is commonly meant the midpoint of the concentration-response curve. Higher therefore signals a less potent agent.
